From ChEMBL document CHEMBL3525931, “Stereoselective interaction of pantoprazole with ABCG2. II. In vitro flux analysis” (Drug Metab Dispos, 2012)

What was measured:
[1] = Permeability surface area for passive diffusion in MDCK2 cells assessed as transport at 30 uM after 0.5 to 1 hrs by HPLC method; format: ADME, cell-based, Canis lupus familiaris; conditions: dog, mdck-ii
Method in brief: (§1)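 PS_D (passive diffusion) derived from observed permeability of single PAN isomers across empty-vector (pcDNA3.1) MDCKII monolayers (TEER >200 Ω·cm²). Both A→B and B→A directions in serum-free Opti-MEM I at 37°C, with [3H]mannitol as paracellular marker. Receiver sampled at 0.5 and 1 h, PAN measured by HPLC-UV. PS_D calculated from a three-compartment model equation at each donor concentration.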

[2] = Permeability surface area for passive diffusion in MDCK2 cells assessed as transport at 10 uM after 0.5 to 1 hrs by HPLC method; format: ADME, cell-based, Canis lupus familiaris; conditions: dog, mdck-ii; method in brief: as §1
[3] = Permeability surface area for passive diffusion in MDCK2 cells assessed as transport at 200 uM after 0.5 to 1 hrs by HPLC method; format: ADME, cell-based, Canis lupus familiaris; conditions: dog, mdck-ii; method in brief: as §1
[4] = Permeability surface area for passive diffusion in MDCK2 cells assessed as transport at 3 to 200 uM after 0.5 to 1 hrs by HPLC method; format: ADME, cell-based, Canis lupus familiaris; conditions: dog, mdck-ii; method in brief: as §1
[5] = Permeability surface area for passive diffusion in MDCK2 cells assessed as transport at 3 uM after 0.5 to 1 hrs by HPLC method; format: ADME, cell-based, Canis lupus familiaris; conditions: dog, mdck-ii; method in brief: as §1
[6] = Permeability surface area for passive diffusion in MDCK2 cells assessed as transport at 50 uM after 0.5 to 1 hrs by HPLC method; format: ADME, cell-based, Canis lupus familiaris; conditions: dog, mdck-ii; method in brief: as §1
[7] = substrate: COc1ccnc(C[S@@+]([O-])c2nc3cc(OC(F)F)ccc3[nH]2)c1OC; test: (§2) Drug transport in MDCK2 cells expressing human ABCG2 assessed as ABCG2-mediated transport by HPLC method; format: ADME, cell-based, MDCK-II
Method in brief: (§3)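 Kinetics came from the same Transwell bidirectional flux runs in rat Abcg2- or human ABCG2-MDCKII, with donor 3–200 μM single isomer. Cellular concentrations were predicted from a three-compartment model using PS_D from mock cells and PS_PC from mannitol. Apparent apical efflux permeability was fitted against predicted cellular concentration by saturable kinetics to give K_M and T_max.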

[8] = substrate: COc1ccnc(C[S@+]([O-])c2nc3cc(OC(F)F)ccc3[nH]2)c1OC; test: as §2; format: ADME, cell-based, MDCK-II; method in brief: as §3
[9] = substrate: COc1ccnc(C[S@@+]([O-])c2nc3cc(OC(F)F)ccc3[nH]2)c1OC; test: (§4) Drug transport in MDCK2 cells expressing rat ABCG2 assessed as ABCG2-mediated transport by HPLC method; format: ADME, cell-based, MDCK-II; method in brief: as §3
[10] = substrate: COc1ccnc(C[S@+]([O-])c2nc3cc(OC(F)F)ccc3[nH]2)c1OC; test: as §4; format: ADME, cell-based, MDCK-II; method in brief: as §3

COc1ccnc(C[S+]([O-])c2nc3ccc(OC(F)F)cc3[nH]2)c1OC (racemic) [PANTOPRAZOLE]
Papp [1]: 226 uL/hr/cm2
Papp [2]: 242 uL/hr/cm2
Papp [3]: 271 uL/hr/cm2
Papp [4]: 244 uL/hr/cm2
Papp [5]: 231 uL/hr/cm2
Papp [6]: 251 uL/hr/cm2

B1: Broad substrate specificity ATP-binding cassette transporter ABCG2 (Homo sapiens) (protein)
chain: MSSSNVEVFIPVSQGNTNGFPATASNDLKAFTEGAVLSFHNICYRVKLKSGFLPCRKPVEKEILSNINGIMKPGLNAILGPTGGGKSSLLDVLAARKDPSGLSGDVLINGAPRPANFKCNSGYVVQDDVVMGTLTVRENLQFSAALRLATTMTNHEKNERINRVIQELGLDKVADSKVGTQFIRGVSGGERKRTSIGMELITDPSILFLDEPTTGLDSSTANAVLLLLKRMSKQGRTIIFSIHQPRYSIFKLFDSLTLLASGRLMFHGPAQEALGYFESAGYHCEAYNNPADFFLDIINGDSTAVALNREEDFKATEIIEPSKQDKPLIEKLAEIYVNSSFYKETKAELHQLSGGEKKKKITVFKEISYTTSFCHQLRWVSKRSFKNLLGNPQASIAQIIVTVVLGLVIGAIYFGLKNDSTGIQNRAGVLFFLTTNQCFSSVSAVELFVVEKKLFIHEYISGYYRVSSYFLGKLLSDLLPMRMLPSIIFTCIVYFMLGLKPKADAFFVMMFTLMMVAYSASSMALAIAAGQSVVSVATLLMTICFVFMMIFSGLLVNLTTIASWLSWLQYFSIPRYGFTALQHNEFLGQNFCPGLNATGNNPCNYATCTGEEYLVKQGIDLSPWGLWKNHVALACMIVIFLTIAYLKLLFLKKYS
Km [7]: 5.32 µM
Km [8]: 0.59 µM

B2: Broad substrate specificity ATP-binding cassette transporter ABCG2 (Rattus norvegicus) (protein)
chain: MSSSNDHVLVPMSQRNKNGLPGMSSRGARTLAEGDVLSFHHITYRVKVKSGFLVRKTAEKEILSDINGIMKPGLNAILGPTGGGKSSLLDVLAARKDPRGLSGDVLINGAPQPANFKCSSGYVVQDDVVMGTLTVRENLQFSAALRLPKAMKTHEKNERINTIIKELGLDKVADSKVGTQFTRGISGGERKRTSIGMELITDPSILFLDEPTTGLDSSTANAVLLLLKRMSKQGRTIIFSIHQPRYSIFKLFDSLTLLASGKLMFHGPAQKALEYFASAGYHCEPYNNPADFFLDVINGDSSAVMLNRGEQDHEANKTEEPSKREKPIIENLAEFYINSTIYGETKAELDQLPVAQKKKGSSAFREPVYVTSFCHQLRWIARRSFKNLLGNPQASVAQLIVTVILGLIIGALYFGLKNDPTGMQNRAGVFFFLTTNQCFTSVSAVELFVVEKKLFIHEYISGYYRVSSYFFGKLVSDLLPMRFLPSVIYTCILYFMLGLKRTVEAFFIMMFTLIMVAYTASSMALAIAAGQSVVSVATLLMTISFVFMMLFSGLLVNLRTIGPWLSWLQYFSIPRYGFTALQHNEFLGQEFCPGLNVTMNSTCVNSYTICTGNDYLINQGIDLSPWGLWRNHVALACMIIIFLTIAYLKLLFLKKYS
Km [9]: 1.85 µM
Km [10]: 0.25 µM
